{
  "source": "paper PMC5910468",
  "about": "(Advances in Therapy, 2018)",
  "key": {"[1]": {"conditions": "SUSTAIN 6, no change with placebo, cited from earlier work"}, "[2]": {"experiment": "Anti-semaglutide antibodies", "type": "in vivo, human", "conditions": "both populations, 0.5 and 1.0 mg, at follow-up"}, "[3]": {"type": "in vivo, human", "conditions": "for AUC0–168h,sema,SS estimated race ratio [95% CI] (Japanese/Caucasian) / Cmax,sema,SS estimated race ratio [95% CI] (Japanese/Caucasian): steady state", "how_it_was_run": "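Healthy Japanese or Caucasian men, s.c. once weekly with stepwise escalation from 0.25 mg. Plasma drug measured by validated LC–MS/MS. Dense sampling 0–168 h after first dose and 0–840 h after last dose (day 84), with pre-dose troughs from day 7 to 84. AUC0–168h by linear trapezoidal method at actual times. Racc,DC = (AUC_SS/last dose)/(AUC_SD/first dose). Log values fitted by linear normal model (race, dose, race×dose) and back-transformed to ratios with 95% CI.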"}, "[4]": {"experiment": "Pulse rate change from baseline to end of treatment", "type": "in vivo, human"}, "[5]": {"type": "in vivo, human", "conditions": "for Gastrointestinal disorders, proportion of subjects / Adverse events, proportion of subjects: 8 subjects", "how_it_was_run": "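Double-blind, placebo-controlled, 13 weeks of once-weekly s.c. dosing plus 5 weeks of follow-up. Monitored adverse events, hypoglycemic episodes, vital signs, ECG and physical examination. Laboratory tests covered hematology, biochemistry, calcitonin and urinalysis, and anti-drug antibodies were measured at follow-up. Every randomized subject given at least one dose was included in the safety analysis.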"}, "[6]": {"conditions": "semaglutide; cited from earlier work"}, "[7]": {"conditions": "semaglutide 0.5 mg s.c. once weekly"}, "[8]": {"conditions": "semaglutide 1.0 mg s.c. once weekly"}, "[9]": {"conditions": "Japanese subjects, 0.5 mg, placebo 16.7%"}, "[10]": {"conditions": "Japanese subjects, 1.0 mg, placebo 16.7%"}},
  "note": "Where two headings read alike, the source gives them in different places.",
  "data": [
    {"smiles": "CC[C@H](C)[C@H](NC(=O)[C@H](Cc1ccccc1)NC(=O)[C@H](CCC(=O)O)NC(=O)[C@H](CCCCNC(=O)COCCOCCNC(=O)COCCOCCNC(=O)CC[C@H](NC(=O)CCCCCCCCCCCCCCCCC(=O)O)C(=O)O)NC(=O)[C@H](C)NC(=O)[C@H](C)NC(=O)[C@H](CCC(N)=O)NC(=O)CNC(=O)[C@H](CCC(=O)O)NC(=O)[C@H](CC(C)C)NC(=O)[C@H](Cc1ccc(O)cc1)NC(=O)[C@H](CO)NC(=O)[C@H](CO)NC(=O)[C@@H](NC(=O)[C@H](CC(=O)O)NC(=O)[C@H](CO)NC(=O)[C@@H](NC(=O)[C@H](Cc1ccccc1)NC(=O)[C@@H](NC(=O)CNC(=O)[C@H](CCC(=O)O)NC(=O)C(C)(C)NC(=O)[C@@H](N)Cc1cnc[nH]1)[C@@H](C)O)[C@@H](C)O)C(C)C)C(=O)N[C@@H](C)C(=O)N[C@@H](Cc1c[nH]c2ccccc12)C(=O)N[C@@H](CC(C)C)C(=O)N[C@H](C(=O)N[C@@H](CCCNC(=N)N)C(=O)NCC(=O)N[C@@H](CCCNC(=N)N)C(=O)NCC(=O)O)C(C)C", "note": "[Semaglutide]", "values": [
      {"measurement": "Mean pulse rate increase", "setting": "[1]; semaglutide 0.5 mg", "result": 2.1, "unit": "bpm"},
      {"measurement": "Mean pulse rate increase", "setting": "[1]; semaglutide 1.0 mg", "result": 2.4, "unit": "bpm"},
      {"measurement": "Development of anti-semaglutide antibodies", "setting": "[2]", "result": "No subjects developed anti-semaglutide antibodies"},
      {"measurement": "Dose-corrected accumulation ratio", "setting": "[3]; overall statement, once-weekly dosing, both races and doses", "result": "approximately 2"},
      {"measurement": "Racc,DC,sema estimated race ratio [95% CI] (Japanese/Caucasian)", "setting": "[3]; semaglutide 0.5 mg", "result": "0.87 [0.78; 0.96]"},
      {"measurement": "AUC0–168h,sema,SS estimated race ratio [95% CI] (Japanese/Caucasian)", "setting": "[3]; [7]", "result": "1.06 [0.92; 1.23]"},
      {"measurement": "Cmax,sema,SS estimated race ratio [95% CI] (Japanese/Caucasian)", "setting": "[3]; [7]", "result": "1.06 [0.91; 1.23]"},
      {"measurement": "Racc,DC,sema estimated race ratio [95% CI] (Japanese/Caucasian)", "setting": "[3]; semaglutide 1.0 mg", "result": "0.90 [0.82; 1.00]"},
      {"measurement": "AUC0–168h,sema,SS estimated race ratio [95% CI] (Japanese/Caucasian)", "setting": "[3]; [8]", "result": "0.99 [0.85; 1.16]"},
      {"measurement": "Cmax,sema,SS estimated race ratio [95% CI] (Japanese/Caucasian)", "setting": "[3]; [8]", "result": "1.02 [0.87; 1.19]"},
      {"measurement": "Pulse rate increase from baseline to end of treatment", "setting": "[4]; Caucasian subjects, 0.5 mg, placebo 2.8 bpm", "result": 14.6, "unit": "bpm"},
      {"measurement": "Pulse rate increase from baseline to end of treatment", "setting": "[4]; Caucasian subjects, 1.0 mg, placebo 2.8 bpm", "result": 10.5, "unit": "bpm"},
      {"measurement": "Pulse rate increase from baseline to end of treatment", "setting": "[4]; Japanese subjects, 0.5 mg, placebo decrease of 0.5 bpm", "result": 8.5, "unit": "bpm"},
      {"measurement": "Pulse rate increase from baseline to end of treatment", "setting": "[4]; Japanese subjects, 1.0 mg, placebo decrease of 0.5 bpm", "result": 10.4, "unit": "bpm"},
      {"measurement": "Gastrointestinal disorders, proportion of subjects", "setting": "[5]; Caucasian subjects, 0.5 mg, placebo 0.0%", "result": 25.0, "unit": "%"},
      {"measurement": "Adverse events, proportion of subjects", "setting": "[5]; Caucasian subjects, 0.5 mg, placebo 33.3%", "result": 50.0, "unit": "%"},
      {"measurement": "Gastrointestinal disorders, proportion of subjects", "setting": "[5]; Caucasian subjects, 1.0 mg, placebo 0.0%", "result": 25.0, "unit": "%"},
      {"measurement": "Adverse events, proportion of subjects", "setting": "[5]; Caucasian subjects, 1.0 mg, placebo 33.3%", "result": 62.5, "unit": "%"},
      {"measurement": "Adverse events, proportion of subjects", "setting": "[5]; [9]", "result": 75.0, "unit": "%"},
      {"measurement": "Gastrointestinal disorders, proportion of subjects", "setting": "[5]; [9]", "result": 62.5, "unit": "%"},
      {"measurement": "Adverse events, proportion of subjects", "setting": "[5]; [10]", "result": 62.5, "unit": "%"},
      {"measurement": "Gastrointestinal disorders, proportion of subjects", "setting": "[5]; [10]", "result": 37.5, "unit": "%"},
      {"measurement": "Biochemistry parameters, including amylase, lipase and calcitonin", "setting": "[5]; any of the treatment or race groups", "result": "No noticeable trends"},
      {"measurement": "ECG readings or physical examinations", "setting": "[5]; both populations, 0.5 and 1.0 mg", "result": "no clinically significant abnormalities"},
      {"measurement": "Hypoglycemic events", "setting": "[5]; both populations, 0.5 and 1.0 mg, during the trial", "result": "No hypoglycemic events were reported"},
      {"measurement": "Severity of adverse events", "setting": "[5]; both populations, 0.5 and 1.0 mg, none were severe", "result": "mild to moderate"},
      {"measurement": "Half-life (t1/2)", "setting": "[6]", "result": "~ 1 week"}
    ]}
  ]
}
